From ChEMBL document CHEMBL1255396, “Trailing or paradoxical growth of Candida albicans when exposed to caspofungin is not associated with microsatellite genotypes” (2010)
Converted amounts (≈) assume the structure as drawn.

Tests used:
Format in all cases: functional
Candida albicans [1] = assay: Antimicrobial activity against Candida albicans isolate 16 after 48 hrs by Etest method; conditions: isolate 16, 48 h
Outline: (§1)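 Caspofungin agar-diffusion Etest strips on clinical isolates from four Marseille teaching hospitals, each from a different patient. Run in duplicate and read after 48 h at 30°C. QC strains were C. krusei ATCC 6258 and C. parapsilosis ATCC 22019. Trailing, paradoxical growth and clear endpoints were scored from growth relative to the MIC.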

Candida albicans [2] = assay: Antimicrobial activity against Candida albicans isolate 15 after 48 hrs by Etest method; conditions: isolate 15, 48 h; outline: as §1
Candida albicans [3] = assay: Antimicrobial activity against Candida albicans isolate 14 after 48 hrs by Etest method; conditions: isolate 14, 48 h; outline: as §1
Candida albicans [4] = assay: Antimicrobial activity against Candida albicans isolate 13 after 48 hrs by Etest method; conditions: isolate 13, 48 h; outline: as §1
Candida albicans [5] = assay: Antimicrobial activity against Candida albicans isolate 12 after 48 hrs by Etest method; conditions: isolate 12, 48 h; outline: as §1
Candida albicans [6] = assay: Antimicrobial activity against Candida albicans isolate 11 after 48 hrs by Etest method; conditions: isolate 11, 48 h; outline: as §1
Candida albicans [7] = assay: Antimicrobial activity against Candida albicans isolate 9 after 48 hrs by Etest method; conditions: isolate 9, 48 h
Outline: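 Caspofungin Etest strip (agar diffusion) applied per manufacturer to a clinical isolate. Plates read after 48 h at 30°C. Testing done in duplicate. QC strains: C. krusei ATCC 6258 and C. parapsilosis ATCC 22019. Paradoxical growth and trailing were scored as separate endpoint phenotypes.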

Candida albicans [8] = assay: Antimicrobial activity against Candida albicans isolate 8 after 48 hrs by Etest method; conditions: isolate 8, 48 h; outline: as §1
Candida albicans [9] = assay: Antimicrobial activity against Candida albicans isolate 7 after 48 hrs by Etest method; conditions: isolate 7, 48 h; outline: as §1
Candida albicans [10] = assay: Antimicrobial activity against Candida albicans isolate 6 after 48 hrs by Etest method; conditions: isolate 6, 48 h; outline: as §1
Candida albicans [11] = assay: Antimicrobial activity against Candida albicans isolate 5 after 48 hrs by Etest method; conditions: isolate 5, 48 h; outline: as §1
Candida albicans [12] = assay: Antimicrobial activity against Candida albicans isolate 4 after 48 hrs by Etest method; conditions: isolate 4, 48 h; outline: as §1
Candida albicans [13] = assay: Antimicrobial activity against Candida albicans isolate 3 after 48 hrs by Etest method; conditions: isolate 3, 48 h; outline: as §1
Candida albicans [14] = assay: Antimicrobial activity against Candida albicans isolate 2 after 48 hrs by Etest method; conditions: isolate 2, 48 h; outline: as §1
Candida albicans [15] = assay: Antimicrobial activity against Candida albicans isolate 17 after 48 hrs by Etest method; conditions: isolate 17, 48 h; outline: as §1
Candida albicans [16] = assay: Antimicrobial activity against Candida albicans isolate 18 after 48 hrs by Etest method; conditions: isolate 18, 48 h; outline: as §1
Candida albicans [17] = assay: Antimicrobial activity against Candida albicans isolate 19 after 48 hrs by Etest method; conditions: isolate 19, 48 h; outline: as §1
Candida albicans [18] = assay: Antimicrobial activity against Candida albicans isolate 20 after 48 hrs by Etest method; conditions: isolate 20, 48 h; outline: as §1
Candida albicans [19] = assay: Antimicrobial activity against Candida albicans isolate 21 after 48 hrs by Etest method; conditions: isolate 21, 48 h; outline: as §1
Candida albicans [20] = assay: Antimicrobial activity against Candida albicans isolate 22 after 48 hrs by Etest method; conditions: isolate 22, 48 h; outline: as §1
Candida albicans [21] = assay: Antimicrobial activity against Candida albicans isolate 23 after 48 hrs by Etest method; conditions: isolate 23, 48 h; outline: as §1
Candida albicans [22] = assay: Antimicrobial activity against Candida albicans isolate 24 after 48 hrs by Etest method; conditions: isolate 24, 48 h; outline: as §1
Candida albicans [23] = assay: Antimicrobial activity against Candida albicans isolate 25 after 48 hrs by Etest method; conditions: isolate 25, 48 h; outline: as §1
Candida albicans [24] = assay: Antimicrobial activity against Candida albicans isolate 26 after 48 hrs by Etest method; conditions: isolate 26, 48 h; outline: as §1
Candida albicans [25] = assay: Antimicrobial activity against Candida albicans isolate 27 after 48 hrs by Etest method; conditions: isolate 27, 48 h; outline: as §1
Candida albicans [26] = assay: Antimicrobial activity against Candida albicans isolate 1 after 48 hrs by broth microdilution assay; conditions: isolate 1, 48 h
Outline: (§2)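 Sensititre YeastOne caspofungin broth microdilution, which follows the CLSI method but uses alamarBlue readout in RPMI 1640 with 2% glucose. Done in duplicate and read after 48 h at 30°C. QC strains were C. krusei ATCC 6258 and C. parapsilosis ATCC 22019. Isolates were from different patients and wards in four Marseille hospitals.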

Candida albicans [27] = assay: Antimicrobial activity against Candida albicans isolate 2 after 48 hrs by broth microdilution assay; conditions: isolate 2, 48 h; outline: as §2
Candida albicans [28] = assay: Antimicrobial activity against Candida albicans isolate 3 after 48 hrs by broth microdilution assay; conditions: isolate 3, 48 h; outline: as §2
Candida albicans [29] = assay: Antimicrobial activity against Candida albicans isolate 4 after 48 hrs by broth microdilution assay; conditions: isolate 4, 48 h; outline: as §2
Candida albicans [30] = assay: Antimicrobial activity against Candida albicans isolate 5 after 48 hrs by broth microdilution assay; conditions: isolate 5, 48 h; outline: as §2
Candida albicans [31] = assay: Antimicrobial activity against Candida albicans isolate 6 after 48 hrs by broth microdilution assay; conditions: isolate 6, 48 h; outline: as §2
Candida albicans [32] = assay: Antimicrobial activity against Candida albicans isolate 7 after 48 hrs by broth microdilution assay; conditions: isolate 7, 48 h; outline: as §2
Candida albicans [33] = assay: Antimicrobial activity against Candida albicans isolate 8 after 48 hrs by broth microdilution assay; conditions: isolate 8, 48 h; outline: as §2
Candida albicans [34] = assay: Antimicrobial activity against Candida albicans isolate 9 after 48 hrs by broth microdilution assay; conditions: isolate 9, 48 h
Outline: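 Sensititre Yeast One broth microdilution used per manufacturer. It matches the CLSI method except for the alamarBlue read-out and RPMI 1640 with 2% glucose. Read after 48 h at 30°C. Testing done in duplicate. QC strains: C. krusei ATCC 6258 and C. parapsilosis ATCC 22019. Paradoxical growth and trailing were scored separately.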

Candida albicans [35] = assay: Antimicrobial activity against Candida albicans isolate 11 after 48 hrs by broth microdilution assay; conditions: isolate 11, 48 h; outline: as §2
Candida albicans [36] = assay: Antimicrobial activity against Candida albicans isolate 12 after 48 hrs by broth microdilution assay; conditions: isolate 12, 48 h; outline: as §2
Candida albicans [37] = assay: Antimicrobial activity against Candida albicans isolate 13 after 48 hrs by broth microdilution assay; conditions: isolate 13, 48 h; outline: as §2
Candida albicans [38] = assay: Antimicrobial activity against Candida albicans isolate 14 after 48 hrs by broth microdilution assay; conditions: isolate 14, 48 h; outline: as §2
Candida albicans [39] = assay: Antimicrobial activity against Candida albicans isolate 15 after 48 hrs by broth microdilution assay; conditions: isolate 15, 48 h; outline: as §2
Candida albicans [40] = assay: Antimicrobial activity against Candida albicans isolate 16 after 48 hrs by broth microdilution assay; conditions: isolate 16, 48 h; outline: as §2
Candida albicans [41] = assay: Antimicrobial activity against Candida albicans isolate 17 after 48 hrs by broth microdilution assay; conditions: isolate 17, 48 h; outline: as §2
Candida albicans [42] = assay: Antimicrobial activity against Candida albicans isolate 18 after 48 hrs by broth microdilution assay; conditions: isolate 18, 48 h; outline: as §2
Candida albicans [43] = assay: Antimicrobial activity against Candida albicans isolate 19 after 48 hrs by broth microdilution assay; conditions: isolate 19, 48 h; outline: as §2
Candida albicans [44] = assay: Antimicrobial activity against Candida albicans isolate 20 after 48 hrs by broth microdilution assay; conditions: isolate 20, 48 h; outline: as §2
Candida albicans [45] = assay: Antimicrobial activity against Candida albicans isolate 21 after 48 hrs by broth microdilution assay; conditions: isolate 21, 48 h; outline: as §2
Candida albicans [46] = assay: Antimicrobial activity against Candida albicans isolate 22 after 48 hrs by broth microdilution assay; conditions: isolate 22, 48 h; outline: as §2
Candida albicans [47] = assay: Antimicrobial activity against Candida albicans isolate 23 after 48 hrs by broth microdilution assay; conditions: isolate 23, 48 h; outline: as §2
Candida albicans [48] = assay: Antimicrobial activity against Candida albicans isolate 24 after 48 hrs by broth microdilution assay; conditions: isolate 24, 48 h; outline: as §2
Candida albicans [49] = assay: Antimicrobial activity against Candida albicans isolate 25 after 48 hrs by broth microdilution assay; conditions: isolate 25, 48 h; outline: as §2
Candida albicans [50] = assay: Antimicrobial activity against Candida albicans isolate 26 after 48 hrs by broth microdilution assay; conditions: isolate 26, 48 h; outline: as §2
Candida albicans [51] = assay: Antimicrobial activity against Candida albicans isolate 27 after 48 hrs by broth microdilution assay; conditions: isolate 27, 48 h; outline: as §2
Candida albicans [52] = assay: Antimicrobial activity against Candida albicans isolate 1 after 48 hrs by Etest method; conditions: isolate 1, 48 h; outline: as §1

CC[C@H](C)C[C@H](C)CCCCCCCCC(=O)N[C@H]1C[C@@H](O)[C@@H](NCCN)NC(=O)[C@@H]2[C@@H](O)CCN2C(=O)[C@H]([C@H](O)CCN)NC(=O)[C@H]([C@H](O)[C@@H](O)c2ccc(O)cc2)NC(=O)[C@@H]2C[C@@H](O)CN2C(=O)[C@H]([C@@H](C)O)NC1=O [CASPOFUNGIN]
MIC (Candida albicans [1]): 0.032 µg/mL (≈ 0.0293 µM) | MIC (Candida albicans [2]): 0.016 µg/mL (≈ 0.0146 µM) | MIC (Candida albicans [3]): 0.032 µg/mL (≈ 0.0293 µM) | MIC (Candida albicans [4]): 0.023 µg/mL (≈ 0.021 µM) | MIC (Candida albicans [5]): 0.064 µg/mL (≈ 0.0585 µM) | MIC (Candida albicans [6]): 0.094 µg/mL (≈ 0.086 µM) | MIC (Candida albicans [7]): 0.047 µg/mL (≈ 0.043 µM) | MIC (Candida albicans [8]): 0.125 µg/mL (≈ 0.114 µM) | MIC (Candida albicans [9]): 0.064 µg/mL (≈ 0.0585 µM) | MIC (Candida albicans [10]): 0.125 µg/mL (≈ 0.114 µM) | MIC (Candida albicans [11]): 0.064 µg/mL (≈ 0.0585 µM) | MIC (Candida albicans [12]): 0.032 µg/mL (≈ 0.0293 µM) | MIC (Candida albicans [13]): 0.032 µg/mL (≈ 0.0293 µM) | MIC (Candida albicans [14]): 0.032 µg/mL (≈ 0.0293 µM) | MIC (Candida albicans [15]): 0.125 µg/mL (≈ 0.114 µM) | MIC (Candida albicans [16]): 0.094 µg/mL (≈ 0.086 µM) | MIC (Candida albicans [17]): 0.75 µg/mL (≈ 0.686 µM) | MIC (Candida albicans [18]): 0.032 µg/mL (≈ 0.0293 µM) | MIC (Candida albicans [19]): 0.064 µg/mL (≈ 0.0585 µM) | MIC (Candida albicans [20]): 0.125 µg/mL (≈ 0.114 µM) | MIC (Candida albicans [21]): 0.064 µg/mL (≈ 0.0585 µM) | MIC (Candida albicans [22]): 0.064 µg/mL (≈ 0.0585 µM) | MIC (Candida albicans [23]): 0.064 µg/mL (≈ 0.0585 µM) | MIC (Candida albicans [24]): 0.094 µg/mL (≈ 0.086 µM) | MIC (Candida albicans [25]): 0.047 µg/mL (≈ 0.043 µM) | MIC (Candida albicans [26]): 0.008 µg/mL (≈ 0.00732 µM) | MIC (Candida albicans [27]): 0.032 µg/mL (≈ 0.0293 µM) | MIC (Candida albicans [28]): 0.032 µg/mL (≈ 0.0293 µM) | MIC (Candida albicans [29]): 0.032 µg/mL (≈ 0.0293 µM) | MIC (Candida albicans [30]): 0.064 µg/mL (≈ 0.0585 µM) | MIC (Candida albicans [31]): 0.125 µg/mL (≈ 0.114 µM) | MIC (Candida albicans [32]): 0.064 µg/mL (≈ 0.0585 µM) | MIC (Candida albicans [33]): 0.125 µg/mL (≈ 0.114 µM) | MIC (Candida albicans [34]): 0.047 µg/mL (≈ 0.043 µM) | MIC (Candida albicans [35]): 0.094 µg/mL (≈ 0.086 µM) | MIC (Candida albicans [36]): 0.064 µg/mL (≈ 0.0585 µM) | MIC (Candida albicans [37]): 0.023 µg/mL (≈ 0.021 µM) | MIC (Candida albicans [38]): 0.032 µg/mL (≈ 0.0293 µM) | MIC (Candida albicans [39]): 0.016 µg/mL (≈ 0.0146 µM) | MIC (Candida albicans [40]): 0.032 µg/mL (≈ 0.0293 µM) | MIC (Candida albicans [41]): 0.125 µg/mL (≈ 0.114 µM) | MIC (Candida albicans [42]): 0.094 µg/mL (≈ 0.086 µM) | MIC (Candida albicans [43]): 0.75 µg/mL (≈ 0.686 µM) | MIC (Candida albicans [44]): 0.032 µg/mL (≈ 0.0293 µM) | MIC (Candida albicans [45]): 0.064 µg/mL (≈ 0.0585 µM) | MIC (Candida albicans [46]): 0.125 µg/mL (≈ 0.114 µM) | MIC (Candida albicans [47]): 0.064 µg/mL (≈ 0.0585 µM) | MIC (Candida albicans [48]): 0.064 µg/mL (≈ 0.0585 µM) | MIC (Candida albicans [49]): 0.064 µg/mL (≈ 0.0585 µM) | MIC (Candida albicans [50]): 0.094 µg/mL (≈ 0.086 µM) | MIC (Candida albicans [51]): 0.047 µg/mL (≈ 0.043 µM) | MIC (Candida albicans [52]): 0.008 µg/mL (≈ 0.00732 µM)
